Values after ≈ are worked out from the molar mass of the structure shown. Values belong to the compound of their own block, whether it stands above or below them.
Experiments:
[1] = Cmax in Sprague-Dawley rat at 10 mg/kg, po by LC-MS analysis; format: ADME, organism-based; design: dose 10 mg/kg, route oral; details: in vivo
Procedure, shortened: (§1)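 Rats were dosed orally or by intravenous injection. For prodrugs, all parameters were based on the active parent antibacterial detected in plasma, and each prodrug dose was also given as an equivalent parent dose. Parameters were Cmax, Tmax, elimination T1/2, AUC from the concentration–time curve, clearance and oral bioavailability F.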

[2] = Aqueous solubility of the compound; details: aqueous (not further specified)
[3] = AUC in Sprague-Dawley rat at 10 mg/kg, po by LC-MS analysis; format: ADME, organism-based, Plasma; design: dose 10 mg/kg, route oral; details: Sprague-Dawley, plasma; procedure, shortened: as §1
[4] = Elimination half life in Sprague-Dawley rat at 10 mg/kg, po by LC-MS analysis; format: ADME, organism-based; design: dose 10 mg/kg, route oral; details: in vivo, read-out: beta t1/2 (converted); procedure, shortened: as §1
[5] = Tmax in Sprague-Dawley rat at 10 mg/kg, po by LC-MS analysis; format: ADME, organism-based; design: dose 10 mg/kg, route oral; details: in vivo; procedure, shortened: as §1
[6] = target: Voltage-gated inwardly rectifying potassium channel KCNH2 (Homo sapiens, UniProt Q12809)
Chain of Voltage-gated inwardly rectifying potassium channel KCNH2 (Q12809 whole entry): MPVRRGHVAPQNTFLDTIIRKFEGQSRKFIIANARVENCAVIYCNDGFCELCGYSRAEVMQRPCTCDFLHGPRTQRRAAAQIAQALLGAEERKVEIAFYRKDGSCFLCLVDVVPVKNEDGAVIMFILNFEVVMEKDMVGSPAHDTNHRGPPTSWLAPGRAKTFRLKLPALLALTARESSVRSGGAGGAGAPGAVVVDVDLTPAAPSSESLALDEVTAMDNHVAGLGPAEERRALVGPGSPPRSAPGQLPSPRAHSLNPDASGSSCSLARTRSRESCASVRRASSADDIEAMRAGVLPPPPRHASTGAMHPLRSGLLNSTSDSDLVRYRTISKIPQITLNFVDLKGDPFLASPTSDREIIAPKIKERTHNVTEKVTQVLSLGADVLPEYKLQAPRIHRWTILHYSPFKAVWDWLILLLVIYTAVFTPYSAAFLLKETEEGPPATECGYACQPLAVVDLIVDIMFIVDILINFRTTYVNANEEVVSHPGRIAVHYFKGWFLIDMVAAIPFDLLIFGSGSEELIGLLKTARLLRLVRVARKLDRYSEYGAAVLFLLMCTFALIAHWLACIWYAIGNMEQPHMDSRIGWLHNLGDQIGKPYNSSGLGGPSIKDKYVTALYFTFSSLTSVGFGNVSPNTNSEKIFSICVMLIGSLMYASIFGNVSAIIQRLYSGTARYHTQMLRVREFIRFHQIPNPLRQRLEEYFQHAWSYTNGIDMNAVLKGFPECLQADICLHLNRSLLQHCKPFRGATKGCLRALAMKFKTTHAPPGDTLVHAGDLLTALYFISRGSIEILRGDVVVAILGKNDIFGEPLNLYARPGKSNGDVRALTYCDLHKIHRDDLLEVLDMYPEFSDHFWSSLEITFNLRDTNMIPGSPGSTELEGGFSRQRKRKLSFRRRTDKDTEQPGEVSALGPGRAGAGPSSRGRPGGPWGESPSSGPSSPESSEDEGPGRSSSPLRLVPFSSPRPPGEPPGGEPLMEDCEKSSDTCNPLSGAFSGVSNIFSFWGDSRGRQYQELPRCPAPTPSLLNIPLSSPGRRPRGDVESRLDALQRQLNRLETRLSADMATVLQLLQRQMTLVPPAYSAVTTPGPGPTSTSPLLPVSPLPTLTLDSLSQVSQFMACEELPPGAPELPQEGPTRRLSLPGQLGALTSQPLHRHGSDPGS

[7] = Cmax in Sprague-Dawley rat at 50 mg/kg, po by LC-MS analysis; format: ADME, organism-based; design: dose 50 mg/kg, route oral; details: in vivo; procedure, shortened: as §1
Enterococcus faecium = test: Antibacterial activity against linezolid-resistant Enterococcus faecium after 16 hrs by NCCLS agar dilution method; format: functional
Procedure, shortened: (§2)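 Agar dilution MIC. Stocks were 320 μg/mL in 50% aqueous DMSO, 2-fold serially diluted in sterile water, then diluted 10-fold into Mueller–Hinton agar to give 16–0.03125 μg/mL final. Organisms were grown in MH broth at 35 °C for 8 h and adjusted to 0.5 McFarland. They were spotted onto drug-containing plates with a multipoint inoculator and incubated at 35 °C for 16 h. Linezolid was the positive control.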

Enterococcus faecalis [8] = test: Antibacterial activity against linezolid-resistant Enterococcus faecalis after 16 hrs by NCCLS agar dilution method; format: functional; procedure, shortened: as §2
[9] = test system: Staphylococcus epidermidis; test: Antibacterial activity against linezolid-resistant Staphylococcus epidermidis after 16 hrs by NCCLS agar dilution method; format: functional; procedure, shortened: as §2
Staphylococcus aureus [10] = test: Antibacterial activity against linezolid-resistant Staphylococcus aureus after 16 hrs by NCCLS agar dilution method; format: functional; procedure, shortened: as §2
Staphylococcus aureus [11] = test: Antibacterial activity against Staphylococcus aureus ATCC 29213 after 16 hrs by NCCLS agar dilution method; format: functional; details: ATCC 29213, 16 h; procedure, shortened: as §2
Enterococcus faecalis [12] = test: Antibacterial activity against Enterococcus faecalis after 16 hrs by NCCLS agar dilution method; format: functional
Procedure, shortened: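 Agar dilution MIC per NCCLS, 6 E. faecalis strains. Stock was 320 μg/mL in 50% water/DMSO, serially 2-fold diluted in sterile water, then 10-fold into Mueller–Hinton agar to give 16–0.03125 μg/mL final. Inocula came from MH broth cultures grown 8 h at 35 °C, adjusted to 0.5 McFarland and spotted by multipoint inoculator. Plates were read after 16 h at 35 °C.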

Streptococcus pneumoniae = test: Antibacterial activity against penicillin-resistant Streptococcus pneumoniae after 16 hrs by NCCLS agar dilution method; format: functional; procedure, shortened: as §2
[13] = test system: Staphylococcus epidermidis; test: Antibacterial activity against methicillin-resistant Staphylococcus epidermidis after 16 hrs by NCCLS agar dilution method; format: functional; procedure, shortened: as §2
[14] = test system: Staphylococcus epidermidis; test: Antibacterial activity against methicillin-sensitive Staphylococcus epidermidis after 16 hrs by NCCLS agar dilution method; format: functional; procedure, shortened: as §2
Staphylococcus aureus [15] = test: Antibacterial activity against methicillin-resistant Staphylococcus aureus after 16 hrs by NCCLS agar dilution method; format: functional; procedure, shortened: as §2
Staphylococcus aureus [16] = test: Antibacterial activity against methicillin-sensitive Staphylococcus aureus after 16 hrs by NCCLS agar dilution method; format: functional; procedure, shortened: as §2
[17] = AUC in Sprague-Dawley rat at 50 mg/kg, po by LC-MS analysis; format: ADME, organism-based; design: dose 50 mg/kg, route oral; details: plasma; procedure, shortened: as §1
[18] = Elimination half life in Sprague-Dawley rat at 50 mg/kg, po by LC-MS analysis; format: ADME, organism-based; design: dose 50 mg/kg, route oral; details: in vivo, read-out: beta t1/2 (converted); procedure, shortened: as §1
[19] = Tmax in Sprague-Dawley rat at 50 mg/kg, po by LC-MS analysis; format: ADME, organism-based; design: dose 50 mg/kg, route oral; details: in vivo; procedure, shortened: as §1
hERG (KCNH2) = hERG (KCNH2) (Homo sapiens, UniProt Q12809); test: Inhibition of human ERG at 30 uM relative to control
Chain of hERG (KCNH2) (Q12809 whole entry): as above

[20] = Cmax in Sprague-Dawley rat at 15 mg/kg, po by LC-MS analysis; format: ADME, organism-based; design: dose 15 mg/kg, route oral; details: in vivo; procedure, shortened: as §1
[21] = Elimination half life in Sprague-Dawley rat at 10 mg/kg, iv by LC-MS analysis; format: ADME, organism-based; design: dose 10 mg/kg, route intravenous; details: in vivo, read-out: beta t1/2 (converted); procedure, shortened: as §1
[22] = Oral bioavailability in Sprague-Dawley rat at 15 mg/kg; format: ADME, organism-based; details: in vivo; procedure, shortened: as §1
[23] = Clearance in Sprague-Dawley rat at 10 mg/kg, iv by LC-MS analysis; format: ADME, organism-based; design: dose 10 mg/kg, route intravenous; details: in vivo; procedure, shortened: as §1
[24] = AUC in Sprague-Dawley rat at 10 mg/kg, iv by LC-MS analysis; format: ADME, organism-based; design: dose 10 mg/kg, route intravenous; details: plasma
Procedure, shortened: (§3)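 Rats dosed orally or by intravenous injection. AUC is the area under the plasma concentration–time curve. For the prodrug entries, all PK values were based on the amount of the active parent antibacterial detected, not the administered prodrug.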

[25] = AUC in Sprague-Dawley rat at 15 mg/kg, po by LC-MS analysis; format: ADME, organism-based; design: dose 15 mg/kg, route oral; details: plasma; procedure, shortened: as §3
[26] = Tmax in Sprague-Dawley rat at 15 mg/kg, po by LC-MS analysis; format: ADME, organism-based; design: dose 15 mg/kg, route oral; details: in vivo; procedure, shortened: as §1
[27] = Elimination half life in Sprague-Dawley rat at 15 mg/kg, po by LC-MS analysis; format: ADME, organism-based; design: dose 15 mg/kg, route oral; details: in vivo, read-out: beta t1/2 (converted); procedure, shortened: as §1

- Cmax [1]: 15.2 ng/mL
- solubility [2]: 15 mg/mL
- AUC [3]: 81.1 ng·h/mL
- half-life [4]: 3.17 h
- Tmax [5]: 1.31 h
SMILES: N#Cc1ccc(-c2ccc3c(c2)OC[C@H]2[C@H](COP(=O)([O-])[O-])OC(=O)N32)cn1.[Na+].[Na+]

SMILES: CC(=O)NC[C@@H]1OC(=O)N2c3ccc(-c4ccc(C#N)nc4)cc3OC[C@@H]12
- IC50 [6]: 2780 nM

SMILES: N#Cc1ccc(-c2ccc3c(c2)OC[C@H]2[C@H](CO)OC(=O)N32)cn1
- Cmax [7]: 3020 ng/mL
- MIC (Enterococcus faecium): 2 µg/mL (≈ 6.19 µM)
- MIC (Enterococcus faecalis [8]): 2 µg/mL (≈ 6.19 µM)
- MIC [9]: 4 µg/mL (≈ 12.4 µM)
- MIC (Staphylococcus aureus [10]): 4 µg/mL (≈ 12.4 µM)
- MIC (Staphylococcus aureus [11]): 0.25 µg/mL (≈ 0.773 µM)
- MIC (Enterococcus faecalis [12]): 1 µg/mL (≈ 3.09 µM)
- MIC (Streptococcus pneumoniae): 0.25 µg/mL (≈ 0.773 µM)
- MIC [13]: 0.125 µg/mL (≈ 0.387 µM)
- MIC [14]: 0.25 µg/mL (≈ 0.773 µM)
- MIC (Staphylococcus aureus [15]): 0.25 µg/mL (≈ 0.773 µM)
- MIC (Staphylococcus aureus [16]): 0.25 µg/mL (≈ 0.773 µM)
- AUC [17]: 33400 ng·h/mL
- half-life [18]: 4.69 h
- Tmax [19]: 4.5 h

SMILES: C[C@@H](O)C(=O)c1ccc(-c2ccc3c(c2)OC[C@H]2[C@H](CO)OC(=O)N32)cn1
- inhibition at 30 µM (hERG (KCNH2)): 18.4%
- MIC (Enterococcus faecium): 4 µg/mL (≈ 10.8 µM)
- MIC (Enterococcus faecalis [8]): 4 µg/mL (≈ 10.8 µM)
- MIC [9]: 4 µg/mL (≈ 10.8 µM)
- MIC (Staphylococcus aureus [10]): 8 µg/mL (≈ 21.6 µM)
- MIC (Staphylococcus aureus [11]): 0.25 µg/mL (≈ 0.675 µM)
- MIC (Enterococcus faecalis [12]): 1 µg/mL (≈ 2.7 µM)
- MIC (Streptococcus pneumoniae): 0.25 µg/mL (≈ 0.675 µM)
- MIC [13]: 0.125 µg/mL (≈ 0.338 µM)
- MIC [14]: 0.125 µg/mL (≈ 0.338 µM)
- MIC (Staphylococcus aureus [15]): 0.125 µg/mL (≈ 0.338 µM)
- MIC (Staphylococcus aureus [16]): 0.25 µg/mL (≈ 0.675 µM)

SMILES: O=C1O[C@@H](CO)[C@@H]2COc3cc(-c4ccc(C(O)CO)nc4)ccc3N12 (some centres not stated)
- MIC (Enterococcus faecium): 4 µg/mL (≈ 11.2 µM)
- MIC (Enterococcus faecalis [8]): 4 µg/mL (≈ 11.2 µM)
- MIC [9]: 8 µg/mL (≈ 22.3 µM)
- MIC (Staphylococcus aureus [10]): 16 µg/mL (≈ 44.6 µM)
- MIC (Staphylococcus aureus [11]): 0.5 µg/mL (≈ 1.4 µM)
- MIC (Enterococcus faecalis [12]): 1 µg/mL (≈ 2.79 µM)
- MIC (Streptococcus pneumoniae): 0.5 µg/mL (≈ 1.4 µM)
- MIC [13]: 0.5 µg/mL (≈ 1.4 µM)
- MIC [14]: 0.5 µg/mL (≈ 1.4 µM)
- MIC (Staphylococcus aureus [15]): 0.5 µg/mL (≈ 1.4 µM)
- MIC (Staphylococcus aureus [16]): 0.5 µg/mL (≈ 1.4 µM)

SMILES: N=C(N)NCCC[C@H](N)C(=O)O.N=C(N)NCCC[C@H](N)C(=O)O.O=C1OC(COP(=O)(O)O)CN1c1ccc(-c2ccc3c(c2)OC[C@H]2[C@H](CO)OC(=O)N32)cn1 (some centres not stated)
- Cmax [20]: 416 ng/mL
- half-life [21]: 0.26 h
- bioavailability [22]: 32.6%
- clearance [23]: 46.3 mL/min/kg
- AUC [24]: 1800 ng·h/mL
- AUC [25]: 914 ng·h/mL
- Tmax [26]: 0.25 h
- half-life [27]: 1.45 h
